A word on the IC50: it is the concentration at which inhibition is half-maximal. The inhibition is how much of the control response was suppressed. As a reminder, the mortality is the share of the test organisms that died.

Activity calls are given as the source filed them. The rule behind the calls is not given here.

These results are taken from ChEMBL document CHEMBL4715835, “Lipidic synthetic alkaloids as SK3 channel modulators. Synthesis and biological evaluation of 2-substituted tetrahydropyridine derivatives with potential anti-metastatic activity” (Eur J Med Chem, 2020).

Data set [1] can be described thus: Toxicity in human MDA-MB-231 cells assessed as reduction in cell number after 48 hrs by Hoechst 33342 staining based assay. The procedure, abridged: (§1)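 4000 cells per well. Cells exposed 24 h after seeding to 6 concentrations ([…]) for 48 h. They were then fixed in cold 90% ethanol/5% acetic acid for 20 min and nuclei stained with Hoechst 33342. Plates imaged on a high-content reader. IC₅₀ calculated; normal diploid skin fibroblasts served as control cells.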

Data set [2] deals with Small conductance calcium-activated potassium channel protein 3 (Homo sapiens) (UniProt Q9UGI6). Briefly: Inhibition of SK3 (unknown origin) expressed in HEK293 cells assessed as reduction in channel current at 10 uM with 0 mV holding potential measured within 100 secs by patch clamp electrophysiological method relative to control. It is filed as cell-based. The following applies: time 100.0 sec. The procedure, abridged:
(§2)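 Patch clamp on HEK-293 cells stably expressing SK3 (lentiviral). Compound added acutely; DMSO/methanol was the vehicle, and runs with or without apamin. Ramp from −80 to +80 mV, holding at 0 mV, 500 ms ramps at 4 s intervals. Current analyzed at 0 mV to minimize chloride currents, followed as a time course. Pipette solution adjusted to pH 7.2 with KOH.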
(In patch-clamp work, channel activity is measured electrically.)

Data set [3] in a line: Toxicity in human Caco-2 cells assessed as reduction in cell number after 48 hrs by Hoechst 33342 staining based assay. The procedure, abridged:
as §1

Data set [4] can be described thus: Toxicity in human Huh-7 cells assessed as reduction in cell number after 48 hrs by Hoechst 33342 staining based assay. Put shortly:
as §1

Data set [5] concerns MDA-MB-435. Briefly: Effect on calcium influx in human MDA-MB-435 cells harboring siRNA and siCTL at 1 uM measured after 1 hr by Fura2-AM dye based fluorescence assay. It is filed as functional, cell-based. The procedure, abridged: (§3)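 Constitutive Ca²⁺ entry in MDA-MB-435s shRD or shSK3 cells, measured 48 h after transfection with 30 nM siOrai1 or siCTL. Cells were treated 1 h with compound and loaded with Fura2-AM for 45 min at 37 °C. They were then resuspended in Ca²⁺-free solution for 20 s before 2 mM CaCl₂ was added. Emission read at 510 nm with 340/380 nm excitation. Steady-state signal normalized to control. Three experiments in triplicate.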

For data set [6], the system named is MDA-MB-435. The data set is described as follows: Antimetastatic activity against human MDA-MB-435 cells assessed as reduction in cell migration at 1 uM after 24 hrs by […] relative to control. It is filed as functional. Details: scale not given: the % may be the effect or the level left.
The subject of data set [7] is MDA-MB-435. Briefly: Antimetastatic activity against human MDA-MB-435 cells harboring shRNA assessed as reduction in cell migration at 3 uM after 24 hrs by […] relative to control. Details: scale not given: the % may be the effect or the level left. It is filed as functional.
In data set [8] the test system is MDA-MB-435. Briefly: Effect on calcium influx in human MDA-MB-435 cells harboring siRNA and siOrai1 at 1 uM measured after 1 hr by Fura2-AM dye based fluorescence assay. It is filed as functional, cell-based. Put shortly:
as §3

In data set [9] the target is Small conductance calcium-activated potassium channel protein 3 (Homo sapiens) (UniProt Q9UGI6). The data set is described as follows: Inhibition of SK3 (unknown origin) expressed in HEK293 cells assessed as reduction in channel current at 10 uM with 0 mV holding potential by patch clamp electrophysiological method. The data set is classed as cell-based. Put shortly:
as §2

Data set [10] can be described thus: Toxicity in human skin fibroblasts assessed as reduction in cell number after 48 hrs by Hoechst 33342 staining based assay. The data set is classed as tissue-based, Fibroblast. Put shortly: as §1
Data set [11] relates to MDA-MB-435. Briefly: Toxicity in human MDA-MB-435 cells assessed as mortality at 1 uM measured after 24 hrs by MTT assay relative to control. It is filed as cell-based. As to conditions: mda-mb-435, 24 h. The procedure, abridged:
(§4)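 MTT viability assay: about 4 × 10⁴ MDA-MB-435s cells seeded in triplicate with the molecules (tested series 100 nM, 300 nM, 1 µM, 3 µM, 10 µM) and kept 24 h at 37 °C. Medium was then removed and cells incubated 45 min at 37 °C with tetrazolium salt, which viable cells reduce to formazan. Results given as % mortality.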
On the technique in general: Tetrazolium dyes change colour on reduction, which living cells bring about.

Data set [12] has as its system MDA-MB-435. Briefly: Antimetastatic activity against human MDA-MB-435 cells harboring shRNA assessed as reduction in cell migration at 0.3 to 3 uM after 24 hrs by […]. It is filed as functional, cell-based. The following applies: dose 0.3-3 µM.
Data set [13] is described as follows: Toxicity in human HCT-116 cells assessed as reduction in cell number after 48 hrs by Hoechst 33342 staining based assay. Put shortly: as §1
Data set [14] in a line: Toxicity in human PC-3 cells assessed as reduction in cell number after 48 hrs by Hoechst 33342 staining based assay. Put shortly: as §1
Data set [15] has as its system MDA-MB-435. Briefly: Antimetastatic activity against human MDA-MB-435 cells harboring SK3 shRNA assessed as reduction in cell migration after 24 hrs by […]. It is filed as functional, cell-based.
The nature of data set [16]: Toxicity in human NCI-H727 cells assessed as reduction in cell number after 48 hrs by Hoechst 33342 staining based assay. Put shortly: as §1
Data set [17] deals with Small conductance calcium-activated potassium channel protein 3 (Homo sapiens) (UniProt Q9UGI6). The data set is described as follows: Inhibition of SK3 (unknown origin) expressed in HEK293 cells assessed as reduction in channel current at 10 uM with 0 mV holding potential in presence of -apamin by patch clamp electrophysiological method. It is filed as cell-based. Put shortly: as §2

The subject of data set [18] is MDA-MB-435. The data set is described as follows: Toxicity in human MDA-MB-435 cells assessed as mortality at 10 uM measured after 24 hrs by MTT assay relative to control. As to conditions: mda-mb-435, 24 h. It is filed as cell-based. Put shortly:
as §4

Data set [19] deals with MDA-MB-435. The data set is described as follows: Inhibition of SK3/Orai1 in human MDA-MB-435 cells harboring SK3 shRNA assessed as reduction in Ca2+ influx at 1 uM measured after 1 hr by Fura2-AM dye based fluorescence assay. The data set is classed as cell-based. The procedure, abridged: as §3
Data set [20] is described as follows: Toxicity in human MCF7 cells assessed as reduction in cell number after 48 hrs by Hoechst 33342 staining based assay. Put shortly:
as §1

The target in data set [21] is Small conductance calcium-activated potassium channel protein 3 (Homo sapiens) (UniProt Q9UGI6). Briefly: Inhibition of SK3 in human MDA-MB-435 cells harboring SK3 shRNA assessed as reduction in Ca2+ influx at 1 uM measured after 1 hr by Fura2-AM dye based fluorescence assay. The data set is classed as cell-based. The procedure, abridged: as §3

Sequence of Small conductance calcium-activated potassium channel protein 3 (Homo sapiens) (Q9UGI6 whole entry): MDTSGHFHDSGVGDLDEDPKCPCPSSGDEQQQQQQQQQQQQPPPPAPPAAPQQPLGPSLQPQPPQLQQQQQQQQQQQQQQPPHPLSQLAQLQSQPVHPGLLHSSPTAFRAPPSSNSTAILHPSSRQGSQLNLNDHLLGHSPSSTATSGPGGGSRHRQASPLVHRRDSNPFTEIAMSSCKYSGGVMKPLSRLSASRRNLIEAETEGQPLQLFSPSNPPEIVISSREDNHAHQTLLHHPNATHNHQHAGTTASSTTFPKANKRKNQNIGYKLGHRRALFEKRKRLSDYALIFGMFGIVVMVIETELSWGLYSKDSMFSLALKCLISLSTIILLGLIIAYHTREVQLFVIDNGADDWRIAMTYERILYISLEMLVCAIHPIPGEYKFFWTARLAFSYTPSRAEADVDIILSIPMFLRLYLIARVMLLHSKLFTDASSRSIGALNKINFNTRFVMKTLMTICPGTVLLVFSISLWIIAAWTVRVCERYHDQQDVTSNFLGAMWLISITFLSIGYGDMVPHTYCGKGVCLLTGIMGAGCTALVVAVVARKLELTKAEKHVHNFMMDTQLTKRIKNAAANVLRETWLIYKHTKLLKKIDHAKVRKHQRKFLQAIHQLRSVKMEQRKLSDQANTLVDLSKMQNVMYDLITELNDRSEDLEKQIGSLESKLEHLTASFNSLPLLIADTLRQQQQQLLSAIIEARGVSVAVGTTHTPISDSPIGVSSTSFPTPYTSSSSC

For the molecule `CCCCCCCC/C=C\CCCCCCC[C@H](C[C@@H]1C=CCCN1C)OC(C)=O`, the IC50 at 48 h in [1] turned out to be 10 µM; in [3], 9 µM; in [4] it was 10 µM; in data set [10], 13 µM; in data set [13], 9 µM; in data set [14], 8 µM. Further, the IC50 at 48 h in data set [16] amounted to 19 µM; in [20] it was 15 µM. Further, the inhibition came to 50% in [2] and 70% in data set [9]. Also, the result in the data set with MDA-MB-435 [5], in the data set on MDA-MB-435 [8] and in the data set with MDA-MB-435 [12] was inactive. The figures for the Activity in the data set on MDA-MB-435 [6], with MDA-MB-435 [7] and with MDA-MB-435 [15] were 40%, “<=40%” and “Dose-dependent effect”, respectively. The figures for the mortality in the data set with MDA-MB-435 [11] and in the data set on MDA-MB-435 [18] were 0% and 70%, respectively. The inhibition entry (in [17]; in the data set on MDA-MB-435 [19]) was “Active” in each case. In data set [21], the inhibition entry is “inactive”.
